Source: article PMC2752341 (Bioorganic & medicinal chemistry, 2008)

Key:
[1] = system: MDA-MB-435 human tumor xenografts; assay: Human tumor xenograft antitumor bioassay; type: in vivo, athymic nude mice; conditions: for Average tumor volume: MDA-MB-435 xenograft in athymic nude mice; for Antitumor activity in vivo (in words): MDA-MB-435 xenograft, at maximally tolerated doses, I.P.
In short: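 Female NCR/NU NU mice, about 9 weeks old, were inoculated sc in the right flank with 1.5 × 10^6 MDA-MB-435 cells (RPMI 1640/10% FBS culture) and grouped by matched tumor volume at 19–20 days. Test compound was given qd × 5/week at per-compound doses, some adjusted during the study; vehicle was 0.1% citrate in H2O. Caliper tumor volume ((l*w2)/2) was taken every other day, with daily weights.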

human topoisomerase I = biological target: T1, human topoisomerase I (Homo sapiens, UniProt P11387); assay: Topoisomerase I-mediated DNA cleavage assay; type: biochemical; conditions: for TOP1-targeting activity (in words): summary of Table 1
T1 sequence (P11387 1-765): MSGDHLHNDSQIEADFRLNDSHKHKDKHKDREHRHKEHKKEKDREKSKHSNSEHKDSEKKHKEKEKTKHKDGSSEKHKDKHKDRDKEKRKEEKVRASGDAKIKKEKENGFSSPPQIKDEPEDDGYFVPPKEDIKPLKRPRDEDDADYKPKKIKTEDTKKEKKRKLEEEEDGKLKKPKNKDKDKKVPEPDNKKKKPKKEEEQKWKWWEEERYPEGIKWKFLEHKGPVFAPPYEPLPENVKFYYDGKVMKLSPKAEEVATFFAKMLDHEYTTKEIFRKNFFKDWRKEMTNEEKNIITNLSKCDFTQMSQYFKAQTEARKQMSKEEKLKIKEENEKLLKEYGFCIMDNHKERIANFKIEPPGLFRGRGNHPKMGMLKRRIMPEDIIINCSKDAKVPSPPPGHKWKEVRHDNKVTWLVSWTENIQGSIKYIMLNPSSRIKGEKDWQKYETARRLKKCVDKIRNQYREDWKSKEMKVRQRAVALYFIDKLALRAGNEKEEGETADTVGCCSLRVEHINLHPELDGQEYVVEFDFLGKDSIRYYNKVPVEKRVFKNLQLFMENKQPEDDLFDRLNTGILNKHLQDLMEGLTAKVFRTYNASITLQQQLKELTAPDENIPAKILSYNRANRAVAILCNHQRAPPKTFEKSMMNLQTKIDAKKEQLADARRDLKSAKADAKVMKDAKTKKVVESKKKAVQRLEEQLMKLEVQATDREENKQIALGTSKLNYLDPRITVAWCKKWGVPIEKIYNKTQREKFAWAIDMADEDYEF

RPMI8402 cells = assay: MTT cytotoxicity assay in RPMI8402; type: cell-based, human
KBH5.0 cells = assay: MTT cytotoxicity assay in KBH5.0; type: cell-based; conditions: from relative cytotoxicity KBH5.0 vs KB3-1
KBV-1 cells = assay: MTT cytotoxicity assay in KBV-1; type: cell-based; conditions: for Substrate for MDR1 efflux transporter (conclusion in words): from relative cytotoxicity KBV-1 vs KB3-1

SMILES	Average tumor volume ([1]; Day 7, I.P.) [mm^3]	Average tumor volume ([1]; Day 14, I.P.) [mm^3]	Average tumor volume ([1]; Day 21, I.P.) [mm^3]	Average tumor volume ([1]; Day 28, I.P.) [mm^3]	Average tumor volume ([1]; Day 35, I.P.) [mm^3]	Average tumor volume ([1]; Day 42, I.P.) [mm^3]	Average tumor volume ([1]; Day 49, I.P.) [mm^3]	Antitumor activity in vivo (in words) [1]	TOP1-targeting activity (in words) (human topoisomerase I)	fold less cytotoxic than 13 (RPMI8402 cells)	TOP1-mediated cleavage (REC, relative effective concentration) (human topoisomerase I; concentration relative to topotecan (=1) producing 10% cleavage of plasmid DNA)	Substrate for BCRP efflux transporter (conclusion in words) (KBH5.0 cells)	Substrate for MDR1 efflux transporter (conclusion in words) (KBV-1 cells)	fold difference in IC50 values between KB3-1 cells and KBV-1 cells (KBV-1 cells; KBV-1 vs KB3-1) [fold]
COc1cc2c(=O)n(CCN(C)CC#N)c3c4cc5c(cc4ncc3c2cc1OC)OCO5 [Compound 10, 2,3-Methylenedioxy-8,9-dimethoxy-5-[N-cyanomethyl-N-methylaminoethyl]dibenzo[c,h][1,6]naphthyridin-6-one]	149	222	370	392	528	669	919	less active than the N-methyl-N-propargyl 13 or N-methyl-N-acetamide 16	–	–	–	–	–	–
CCN(CCn1c(=O)c2cc(OC)c(OC)cc2c2cnc3cc4c(cc3c21)OCO4)CC(F)(F)F [Compound 8, 2,3-Methylenedioxy-8,9-dimethoxy-5-[N-ethyl-N-(2,2,2-trifluoroethyl)aminoethyl]dibenzo[c,h][1,6]naphthyridin-6-one]	127	176	268	310	435	543	718	less efficacious than the N-ethyl-N-cyanomethyl analog 11 or the N-ethyl-N-propargyl derivative 14	–	–	–	–	–	–
COc1cc2c(=O)n(CCN(CC#N)C(C)C)c3c4cc5c(cc4ncc3c2cc1OC)OCO5 [Compound 12, 2,3-Methylenedioxy-8,9-dimethoxy-5-[N-cyanomethyl-N-isopropyl-aminoethyl]dibenzo[c,h][1,6]naphthyridin-6-one]	142	175	213	220	250	286	314	less potent and less efficacious than ARC-111	–	–	–	–	–	–
C#CCN(CC)CCn1c(=O)c2cc(OC)c(OC)cc2c2cnc3cc4c(cc3c21)OCO4 [Compound 14, 2,3-Methylenedioxy-8,9-dimethoxy-5-[N-ethyl-N-(prop-2-ynyl)aminoethyl]dibenzo[c,h][1,6]naphthyridin-6-one]	115	106	170	204	331	349	488	less potent and effective than ARC-111	much less active as TOP1-targeting agents	2-6 fold	–	–	–	–
CC[C@@]1(O)C(=O)OCc2c1cc1n(c2=O)Cc2cc3ccccc3nc2-1 [CPT, camptothecin, reference compound]	–	–	–	–	–	–	–	–	–	–	0.2	–	–	–
C#CCN(C)CCn1c(=O)c2cc(OC)c(OC)cc2c2cnc3cc4c(cc3c21)OCO4 [Compound 13, 2,3-Methylenedioxy-8,9-dimethoxy-5-[N-methyl-N-(prop-2-ynyl)aminoethyl]dibenzo[c,h][1,6]naphthyridin-6-one]	144	167	218	284	317	358	433	–	retained potent TOP1-targeting activity	–	–	does not appear to be a substrate for either MDR1 or BCRP	does not appear to be a substrate for either MDR1 or BCRP	–
COc1cc2c(=O)n(CCN(C)CC(N)=O)c3c4cc5c(cc4ncc3c2cc1OC)OCO5 [Compound 16, 2,3-Methylenedioxy-8,9-dimethoxy-5-[N-(2-amino-2-oxoethyl)-N-methylaminoethyl]dibenzo[c,h][1,6]naphthyridin-6-ones]	147	178	230	319	344	434	527	–	retained potent TOP1-targeting activity	–	–	appears to be a substrate for BCRP	substrates for MDR1	7
CCN(CC#N)CCn1c(=O)c2cc(OC)c(OC)cc2c2cnc3cc4c(cc3c21)OCO4 [Compound 11, 2,3-Methylenedioxy-8,9-dimethoxy-5-[N-cyanomethyl-N-ethylaminoethyl]dibenzo[c,h][1,6]naphthyridin-6-one]	100	156	178	202	293	361	435	less potent and effective than ARC-111	–	–	–	–	–	–
C#CCN(CCn1c(=O)c2cc(OC)c(OC)cc2c2cnc3cc4c(cc3c21)OCO4)C(C)C [Compound 15, 2,3-Methylenedioxy-8,9-dimethoxy-5-[N-isopropyl-N-(prop-2-ynyl)aminoethyl]dibenzo-[c,h][1,6]naphthyridin-6-one]	99	112	165	170	234	310	357	less potent and less efficacious than ARC-111	much less active as TOP1-targeting agents	2-6 fold	–	–	–	–
COc1cc2c(=O)n(CCN(C)C)c3c4cc5c(cc4ncc3c2cc1OC)OCO5 [Compound 1, 5H-8,9-dimethoxy-5-(2-N,N-dimethylaminoethyl)-2,3-methylenedioxydibenzo[c,h][1,6]-naphthyridin-6-one]	120	123	145	158	175	189	242	–	–	–	–	–	–	–
